{"data": "Published values pooled from the literature", "target": "Ephrin type-B receptor 4 (EPHB4, Homo sapiens, UniProt P54760)", "Residues used in one study (P54760 16-987)": "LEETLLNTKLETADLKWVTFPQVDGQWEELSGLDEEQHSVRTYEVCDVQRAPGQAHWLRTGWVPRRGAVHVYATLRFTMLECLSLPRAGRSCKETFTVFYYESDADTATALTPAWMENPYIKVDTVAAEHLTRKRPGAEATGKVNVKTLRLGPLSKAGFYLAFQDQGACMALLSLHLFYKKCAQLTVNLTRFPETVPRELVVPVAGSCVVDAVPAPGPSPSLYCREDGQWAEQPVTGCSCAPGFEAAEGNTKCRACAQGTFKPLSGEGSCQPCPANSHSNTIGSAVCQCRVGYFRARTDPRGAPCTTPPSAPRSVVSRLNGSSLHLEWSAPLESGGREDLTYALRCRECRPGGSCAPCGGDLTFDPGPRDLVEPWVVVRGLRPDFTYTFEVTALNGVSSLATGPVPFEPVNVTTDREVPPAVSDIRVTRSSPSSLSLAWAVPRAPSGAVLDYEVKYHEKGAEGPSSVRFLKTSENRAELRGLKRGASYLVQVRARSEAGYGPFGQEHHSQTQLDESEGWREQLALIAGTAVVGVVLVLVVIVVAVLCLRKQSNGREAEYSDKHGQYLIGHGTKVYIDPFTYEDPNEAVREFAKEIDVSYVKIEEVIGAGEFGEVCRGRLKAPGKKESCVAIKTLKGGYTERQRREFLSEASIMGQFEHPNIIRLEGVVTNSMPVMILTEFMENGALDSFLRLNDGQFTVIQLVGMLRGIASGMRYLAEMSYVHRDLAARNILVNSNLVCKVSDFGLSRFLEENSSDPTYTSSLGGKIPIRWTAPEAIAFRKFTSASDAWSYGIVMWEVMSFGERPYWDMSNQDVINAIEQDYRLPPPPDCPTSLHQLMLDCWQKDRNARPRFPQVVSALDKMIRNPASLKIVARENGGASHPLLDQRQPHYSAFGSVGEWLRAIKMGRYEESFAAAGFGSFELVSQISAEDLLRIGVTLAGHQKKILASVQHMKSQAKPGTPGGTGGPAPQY", "note": "Each line is one published result; the experiments were not run side by side."}
{"SMILES": "CC(C)(C)c1nc(-c2cccc(NS(=O)(=O)c3c(F)cccc3F)c2F)c(-c2ccnc(N)n2)s1", "test": "enzyme activity, inhibitor, radiometric", "setting": "1 µM", "endpoint": "remaining activity", "value": "97%"}
{"SMILES": "COc1cc2ncnc(Nc3ccc(Oc4ccccc4)c(C)c3C)c2cc1OC", "test": "enzyme activity, inhibitor", "setting": "1 µM", "endpoint": "inhibition", "value": "3%"}
{"SMILES": "COc1cc2c(Nc3ccc(Br)cc3F)ncnc2cc1OCC1CCN(C)CC1", "test": "cell-free assay", "setting": "0.5 µM", "endpoint": "remaining signal", "value": "13%"}
{"SMILES": "C[C@@H](c1cccc(C#N)c1)n1cc(Cl)cc(C(N)=O)c1=N", "test": "cell-free assay, competition with immobilised ligand", "setting": "1 µM", "endpoint": "remaining binding", "value": "96%"}
{"SMILES": "N#CCCc1ccc2c(c1)-c1[nH]c3ccc([N+](=O)[O-])cc3c1CC(=O)N2", "test": "cell-free assay", "setting": "0.5 µM", "endpoint": "remaining signal", "value": "82.2%"}
{"SMILES": "c1ccc(CNc2nc(N3CCOc4ccccc43)nc3c2CCCC3)cc1", "test": "target engagement in cells, inhibitor, chemoproteomics", "setting": "20 mM", "endpoint": "inhibition", "value": "-4%"}
{"SMILES": "CC1=C(C#N)[C@@H](c2ccc3[nH]nc(C)c3c2)C(C#N)=C(c2ccc(Cl)cc2)N1", "test": "cell-free assay, competition with immobilised ligand", "setting": "1 µM", "endpoint": "remaining binding", "value": "100%"}
{"SMILES": "FC(F)c1nc2ccccc2n1-c1nc(N2CCOCC2)nc(N2CCOCC2)n1", "test": "enzyme activity, inhibitor", "setting": "10 µM", "endpoint": "remaining activity", "value": "105%"}
{"SMILES": "Oc1ccc(-c2nc(-c3ccncc3)c(-c3ccc(F)cc3)[nH]2)cc1", "test": "cell-free assay", "setting": "0.5 µM", "endpoint": "remaining signal", "value": "89%"}
{"SMILES": "COc1cc(/C=C/C(=O)CC(=O)/C=C/c2ccc(O)c(OC)c2)ccc1O", "test": "enzyme activity, inhibitor", "setting": "1 µM", "endpoint": "activity vs control", "value": "105%"}
{"SMILES": "Cc1ccc(Nc2nccc(N(C)c3ccc4c(C)n(C)nc4c3)n2)cc1S(N)(=O)=O", "test": "cell-free assay", "setting": "0.5 µM", "endpoint": "remaining signal", "value": "93.8%"}
{"SMILES": "CCCOc1ccc(OC)c(F)c1C(=O)c1ccc(C(=O)N[C@@H]2CNC[C@H]2NC(=O)c2ccc3[nH]ncc3c2)cc1", "test": "enzyme activity, inhibitor", "setting": "10 µM", "endpoint": "remaining activity", "value": "79%"}
{"SMILES": "COc1cc(Nc2cnc(C#N)c(O[C@H](C)CN(C)C)n2)ncc1-c1cnn(C)c1", "test": "enzyme activity, inhibitor, radiometric", "setting": "1 µM", "endpoint": "remaining activity", "value": "96%"}
{"SMILES": "Cc1cc(NC(=O)c2cccc3cc(-c4cccc5[nH]nc(N)c45)ccc23)ccc1F", "test": "enzyme activity, inhibitor", "setting": "0.1 µM", "endpoint": "activity vs control", "value": "109%"}
{"SMILES": "CC/C(=N\\NC(=O)NCc1cccc(O)c1)c1ccc(O)c(C)c1O", "test": "enzyme activity, inhibitor", "setting": "0.1 µM", "endpoint": "inhibition", "value": "0.2%"}
{"SMILES": "Cn1c(=O)n(-c2ccc(C(C)(C)C#N)cc2)c2c3cc(-c4cnc5ccccc5c4)ccc3ncc21", "test": "enzyme activity, inhibitor", "setting": "10 µM", "endpoint": "remaining activity", "value": "99%"}
{"SMILES": "CNCc1ccc(-c2cc(-c3nc(-c4ccc(S(=O)(=O)C(C)C)cc4)cnc3N)on2)cc1", "test": "enzyme activity, inhibitor", "setting": "2 µM", "endpoint": "inhibition", "value": "10%"}
{"SMILES": "CNC(=O)c1cc2c(Oc3ccc(NC(=O)C4(C(=O)Nc5ccc(F)cc5)CC4)cc3)ccnc2cc1OC", "test": "enzyme activity, inhibitor, radiometric", "setting": "1 µM", "endpoint": "inhibition", "value": "83%"}
{"SMILES": "N#Cc1ccc(Nc2ccc3[nH]c(=O)[nH]c3c2)c(Cl)c1", "test": "cell-free assay, competition with immobilised ligand", "setting": "1 µM", "endpoint": "remaining binding", "value": "98%"}
{"SMILES": "Cc1[nH]c(/C=C2\\C(=O)Nc3ccc(F)cc32)c(C)c1C(=O)N[C@H]1CCN(C(=O)N(C)C)C1", "test": "enzyme activity, inhibitor", "setting": "1 µM", "endpoint": "remaining activity", "value": "101%"}
{"SMILES": "CC(=O)Nc1c(C(C)=O)c(=O)n(C)c2nc(-c3ccc(Cl)cc3Cl)c(-c3ccc(Cl)cc3)cc12", "test": "cell-free assay, competition with immobilised ligand", "setting": "1 µM", "endpoint": "remaining binding", "value": "100%"}
{"SMILES": "Cc1cnc(NC2CCOCC2)nc1-n1cnc(C(=O)NC(CN)c2cc(F)cc(Cl)c2)c1 (stereo not drawn)", "test": "enzyme activity, inhibitor, radiometric", "setting": "1 µM", "endpoint": "remaining activity", "value": "89%"}
{"SMILES": "CN([C@@H]1CCc2c(CC(=O)O)c3cc(S(C)(=O)=O)ccc3n2C1)S(=O)(=O)c1ccc(F)cc1", "test": "cell-free assay, competition with immobilised ligand", "setting": "1 µM", "endpoint": "remaining binding", "value": "95%"}
{"SMILES": "Nc1ncnc2occ(-c3ccc(NC(=O)Nc4cc(C(F)(F)F)ccc4F)cc3)c12", "test": "cell-free assay", "setting": "20 µM", "endpoint": "remaining signal", "value": "0%"}
{"SMILES": "O=C(NCc1ncc(C(F)(F)F)cc1Cl)c1ccc2c(c1)C1(CCS(=O)(=O)CC1)[C@H](C1CC1)N2S(=O)(=O)c1ccc(F)cc1", "test": "cell-free assay, competition with immobilised ligand", "setting": "1 µM", "endpoint": "remaining binding", "value": "100%"}
{"SMILES": "CCCCNc1ncc2c(-c3ccc(F)cc3)nn(C[C@H]3CC[C@H](N)CC3)c2n1", "test": "target engagement in cells, inhibitor, chemoproteomics", "setting": "20 mM", "endpoint": "inhibition", "value": "97.5%"}
{"SMILES": "CSc1cccnc1N1CCN(Cc2nc3ccccc3[nH]2)CC1", "test": "cell-free assay, competition with immobilised ligand", "setting": "1 µM", "endpoint": "remaining binding", "value": "100%"}
{"SMILES": "Cc1sc(C(=O)NC2COC2)cc1-n1cc(NC(=O)Nc2c(F)cccc2Cl)cn1", "test": "enzyme activity, inhibitor", "setting": "10 µM", "endpoint": "remaining activity", "value": "93.7%"}
{"SMILES": "O=C(N[C@H]1CCCCC/C=C\\C2C[C@@]2(C(=O)O)NC(=O)[C@@H]2C[C@@H](Oc3ccncc3)CN2C1=O)OC1CCCC1 (stereo partly drawn)", "test": "cell-free assay, competition with immobilised ligand", "setting": "1 µM", "endpoint": "remaining binding", "value": "100%"}
{"SMILES": "Cc1ccc(C(=O)Nc2ccc(CN3CCN(C)CC3)c(C(F)(F)F)c2)cc1C#Cc1cnc2cccnn12", "test": "cell-free assay", "setting": "23.5 nM", "endpoint": "remaining signal", "value": "92%"}
